FGF22 binding = binders of recombinant human FGF22 by thermal shift. Q9HCT0. SYPRO orange fluorescence; percent of sucrose octasulfate shift, DMSO zero. activity (Tm shift, normalised), % at 9.99 µM. hit rate 1.5% among 340,000;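 active means mean Tm shift, scaled 0 neutral to 100 positive control, at about 1.3% or above, every replicate too, limit read from the data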
Target sequence (Q9HCT0 whole entry, looked up): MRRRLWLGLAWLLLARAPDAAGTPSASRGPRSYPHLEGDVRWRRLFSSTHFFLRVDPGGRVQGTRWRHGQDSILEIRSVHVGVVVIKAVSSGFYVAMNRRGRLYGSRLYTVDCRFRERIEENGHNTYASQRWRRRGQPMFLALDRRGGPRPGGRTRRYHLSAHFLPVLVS
FN deposit inh = fibronectin deposition inhibition. AH1F fibroblasts, Alexa488-fibronectin deposition fluorescence, overnight. inhibition, % at 12.6 µM. hit rate 0.086% among 350,000;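 active means mean inhibition across replicates of 30% or more, regardless of how many single replicates reach that level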;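 further: positive control wells lacked labelled fibronectin entirely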
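Material: AH1F fibroblast monolayer depositing Alexa488-labelled fibronectin into matrix | Input: 10000 AH1F cells/well | Medium: DMEM plus 2% serum, read in PBS | Reagent: Alexa488-fibronectin, 24 nM final in well | Compound dosing: One dose per compound, pinned | Schedule: 1 h adhesion, overnight exposure | Measured by: Fluorescence at 485 nm excitation, 525 nm emission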
SIRT5 block = sirtuin-5 (human) deacylase inhibition | inhibition, % at 15 µM | Q9NXA8 | Purified SirT5, succinyl-peptide AMC, trypsin-coupled fluorescence | hit rate 1.1% among 330,000 | AID 652115; in the data active means inhibition above about 15%
Target sequence (Q9NXA8 whole entry, looked up): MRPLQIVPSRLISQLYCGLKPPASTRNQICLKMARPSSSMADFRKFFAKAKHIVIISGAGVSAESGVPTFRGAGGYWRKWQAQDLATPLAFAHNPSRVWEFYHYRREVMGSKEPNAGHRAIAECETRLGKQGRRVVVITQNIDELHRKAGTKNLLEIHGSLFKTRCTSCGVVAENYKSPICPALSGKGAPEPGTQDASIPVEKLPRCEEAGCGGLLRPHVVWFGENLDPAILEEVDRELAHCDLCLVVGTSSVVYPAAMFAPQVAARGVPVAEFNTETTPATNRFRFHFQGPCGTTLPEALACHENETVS
ERAP1 HTS inh = blocks human ERAP1 aminopeptidase activity. inhibition, % at 10.7 µM. hit rate 0.15% among 340,000. recombinant ERAP1, Leu-AMC fluorescence, 60 min;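 active means mean replicate inhibition of at least 30%, or all replicates individually reaching that 30% level; inactive means mean below 30% and not every replicate reaching it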;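 further: 0% = neutral control wells and 100% = L-leucinethiol positive control wells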
PGC1a acetyl inh = modulators of PGC1a acetylation; hit rate 0.17% among 350,000; inhibition, % at 15.6 µM; U2OS PGC1a acetylation, AlphaScreen anti-acetyl-lysine; with virally co-expressed GCN5 acetyltransferase;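 active means every replicate shows inhibition of at least 40%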;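 further: 0% = neutral control wells and 100% = positive control wells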
Starred values were filed as active, the others as inactive; ? = inconclusive; · = not tested or not shown; ! = repeats disagree. Hits are enriched below; roughly 2.2% of the tested compounds scored in any of these assays.

SMILES	FGF22 binding	FN deposit inh	SIRT5 block	ERAP1 HTS inh	PGC1a acetyl inh
COc1ccc(S(=O)(=O)Nc2ccc3c(c2)C(=O)N([C@@H](C)CO)C[C@H](C)[C@@H](CN(C)C(=O)c2ccncc2)OCCCC[C@@H](C)O3)cc1	0.1	·	1.3	1.4	-1.0
O=C(CN1C(=O)NC2(CCCc3ccccc32)C1=O)NC1CCCCC1 (stereo not given)	-0.2	-11.0	15.8*	1.9	5.6
C[C@@H]1CN([C@@H](C)CO)C(=O)c2cc(NC(=O)C3CCCCC3)ccc2O[C@H]1CN(C)S(=O)(=O)c1ccc(F)cc1	-0.1	3.5	1.5	-0.9	5.1
C[C@@H]1CCCCO[C@@H](CN(C)Cc2ccc(Cl)c(Cl)c2)[C@@H](C)CN([C@H](C)CO)C(=O)c2cc(NC(=O)c3ccncc3)ccc2O1	0.0	2.6	15.1*	-1.9	-5.8
CCN(CC)Cc1c(O)c(Cl)cc2c(C)cc(=O)oc12	0.5	6.8	·	66.0*	-17.8
COC(=O)C[C@H]1CC[C@@H]2[C@@H](COc3ccc(NC(=O)c4ccc(F)c(F)c4)cc3C(=O)N2C)O1	0.0	11.3	-3.7	-0.5	-8.5
CN(C)CC#Cc1ccc([C@@H]2[C@H]3CN(C(=O)c4cccc(F)c4)CC(=O)N3[C@H]2CO)cc1	·	·	-9.5	-3.7	3.9
Cc1cc(C)cc(C(=O)N[C@@H](C)C(=O)N2CCC3(CC2)NCCc2[nH]cnc23)c1	43.4*	6.3	-5.4	-3.5	2.7
CCCC#Cc1ccc([C@H]2[C@@H](CO)N(C(C)=O)[C@H]2CN(C)S(C)(=O)=O)cc1	·	-1.5	·	·	·
COc1ccc2nc(C)cc(N3CCC(C(N)=O)CC3)c2c1	43.3*	1.2	7.4	2.9	10.5
COc1ccc2c3c(n(C)c2c1)[C@H](CO)N(C(=O)CC1CC1)CC31CCN(C(=O)CC2CC2)CC1	-0.1	·	3.2	1.9	·
CN1C=C/C(=C\c2cc[n+](C)c3ccccc23)c2ccccc21	-0.1	0.1	1.7	79.8*	·
C(=C\c1ccccc1)/C=N/Nc1nc(N2CCOCC2)nc(N2CCOCC2)n1	·	·	·	·	5.6
O=C(C[C@H]1CC[C@H]2[C@@H](COC[C@@H](O)CN2S(=O)(=O)c2cccc(F)c2)O1)NC1CCC1	0.1	-7.8	-7.3	0.0	0.6
C[C@@H]1CN([C@H](C)CO)C(=O)Cc2cc(NC(=O)c3ccncc3)ccc2O[C@H]1CN(C)S(C)(=O)=O	-0.1	·	0.4	1.9	-1.5
O=C(CNCc1ccccc1)Nc1ccccc1-c1ccccc1	44.0*	-7.5	-2.1	0.9	-12.4
C[C@H](CO)N1C[C@H](C)[C@@H](CN(C)Cc2ccc(Cl)c(Cl)c2)Oc2c(NC(=O)c3ccc(-c4nccs4)cc3)cccc2C1=O	0.0	18.7	19.1*	0.0	1.4
CC1CCN(C(=O)c2[nH]cnc2C(=O)NCc2ccc(CNC(=O)OC(C)(C)C)cc2)CC1	0.0	-3.3	17.0*	-0.7	3.7
O=C(c1cc2cc([N+](=O)[O-])ccc2oc1=O)N1CCN(c2ncccn2)CC1	·	·	·	·	3.2
CN1CCN(c2ccccc2NC(=O)c2cccc([N+](=O)[O-])c2)CC1	43.6*	8.6	0.5	-1.2	-0.5
C[C@@H]1CN([C@H](C)CO)C(=O)c2cc(NC(=O)Cc3ccccc3)ccc2O[C@@H]1CN(C)C(=O)Nc1ccccc1	-0.2	·	-1.1	-1.7	-5.1
Nc1ccc(NC(=O)Nc2ccc(N)cc2)cc1	-0.4	-2.5	1.4	0.5	·
Cc1nc(-c2ccccc2)sc1C(=O)NS(=O)(=O)c1ccc(CN2CCN(c3ccccc3)CC2)cc1	1.1	1.9	21.8*	·	·
CN(C)S(=O)(=O)c1cccc(C(=O)Nc2ccc(S(=O)(=O)N3CCCC3)cc2)c1	44.1*	23.0	-6.8	1.4	·
CC(C)CC#Cc1ccc([C@@H]2[C@@H](CO)N3C(=O)CN(C(=O)c4ccccn4)C[C@H]23)cc1	·	-2.1	33.1*	0.7	-1.7
SMILES	FGF22 binding	FN deposit inh	SIRT5 block	ERAP1 HTS inh	PGC1a acetyl inh
C[C@@H]1CCCCO[C@H](CN(C)C(=O)Nc2ccc(F)cc2)[C@H](C)CN([C@@H](C)CO)C(=O)c2cc(NC(=O)Nc3ccc(C(F)(F)F)cc3)ccc2O1	1.3*	·	-2.4	-4.4	5.3
O=C(C1CCOCC1)N1CC(=O)N2[C@H](CO)[C@@H](c3ccc(C#CCc4ccccc4)cc3)[C@H]2C1	·	-3.3	16.5*	-2.2	1.3
Cc1cc(OCc2nnc(SC(C)C(=O)O)n2Cc2ccccc2)ccc1Cl (stereo not given)	-0.1	5.0	23.7*	-10.1	3.2
CCOC(=O)C1CCCN(C(=S)Nc2ccc(S(=O)(=O)N3CCOCC3)cc2)C1 (stereo not given)	42.9*	-2.5	·	3.6	-11.0
CCOc1ccccc1CN1CCN(Cc2ccc(C)o2)C(CCO)C1 (stereo not given)	43.1*	-5.9	2.2	-0.5	·
Cc1nc2ccccc2c(=O)n1-c1cccc(NC(=O)c2cccs2)c1	0.0	2.6	-6.3	3.9	·
C[C@@H]1CN([C@H](C)CO)C(=O)c2cc(/C=C/c3ccccc3)cnc2O[C@H]1CN(C)C(=O)Nc1ccc(C(F)(F)F)cc1	0.0	-7.4	5.2	-1.0	-9.9
CCCNC(=O)Nc1ccc2c(c1)OC[C@@H](C)N(C(=O)c1ccccc1F)C[C@@H](C)[C@@H](OC)CN(C)C2=O	0.1	-5.9	-0.2	-0.9	1.0
O=C(C[C@H]1C=C[C@@H](NC(=O)Nc2cc(F)ccc2F)[C@H](CO)O1)Nc1ccc(-c2ccccc2)cc1	0.9	9.6	-2.2	1.1	-12.2
Cc1cc(C)n2ncc(C(=O)NCc3ccc(Cl)cc3)c2n1	·	46.0*	·	·	0.9
C/C(C/C(C)=C1/SC(=S)NC1=O)=C1\SC(=S)NC1=O	·	13.3	49.4*	1.4	0.3
Cc1oc(C(C)(C)C)cc1C(=O)Nc1cccc(/C=C\C(=O)O)c1	·	-1.9	·	·	·
Cc1cc(C)cc(NC(=O)CSc2ccc(-c3cccs3)nn2)c1	0.3	7.9	22.2*	-9.5	·
CN(C)CC#Cc1ccc([C@@H]2[C@@H](CO)N3C(=O)CN(C(=O)c4cccc(F)c4)C[C@@H]23)cc1	·	·	21.7*	-0.7	0.5
COc1ccc(S(=O)(=O)Nc2ccc3c(c2)CC(=O)N([C@H](C)CO)C[C@H](C)[C@@H](CN(C)CC2CCCCC2)O3)cc1	-0.2	·	24.2*	0.0	-3.4
O=C(c1cc([N+](=O)[O-])ccc1N1CCCC1)N1CCCC1	0.1	4.1	15.8*	0.0	?
COc1ccc(OC)c(NC(=O)CSc2nnnn2C)c1	43.2*	6.4	-7.2	-0.2	7.3
Nc1nnc(CC(=O)N/N=C/c2ccccc2OCc2ccc(F)cc2)s1	0.2	10.1	-6.1	·	61.0*
Cc1cccc(C)c1Nc1ncnc(N)c1[N+](=O)[O-]	0.0	10.6	-3.7	9.1	-0.9
O=C(C[C@H]1CC[C@@H](NC(=O)c2ccccn2)[C@@H](CO)O1)NCc1cc(F)cc(F)c1	0.2	4.0	6.6	8.2	-1.6
O=C(O)CSc1c(O)c2ccccc2[nH]c1=O	-0.5	4.4	2.5	0.9	·
COc1ccccc1-n1c(SCC(=O)O)nc2c(sc(=S)n2-c2ccc(Cl)c(C)c2)c1=O	0.7	3.9	4.5	-8.0	0.1
